These results are taken from ChEMBL document CHEMBL1671843, “Synthesis and SAR of Thiazolylmethylphenyl Glucoside as Novel C-Aryl Glucoside SGLT2 Inhibitors” (ACS Med Chem Lett, 2011).

What is called IC50 is the point on the concentration scale where inhibition reaches its midpoint. The term bioavailability denotes dose-corrected exposure relative to a reference, in per cent. Higher therefore signals much systemic uptake. A word on the Cmax: it is the highest concentration seen after dosing. A word on the half-life: it is the time needed for the level to fall by half in the phase considered. Low values mean fast loss, high ones slow loss.

The target in data set [1] is T1, Sodium/glucose cotransporter 2 (Homo sapiens, UniProt P31639).
T1 sequence (P31639 whole entry): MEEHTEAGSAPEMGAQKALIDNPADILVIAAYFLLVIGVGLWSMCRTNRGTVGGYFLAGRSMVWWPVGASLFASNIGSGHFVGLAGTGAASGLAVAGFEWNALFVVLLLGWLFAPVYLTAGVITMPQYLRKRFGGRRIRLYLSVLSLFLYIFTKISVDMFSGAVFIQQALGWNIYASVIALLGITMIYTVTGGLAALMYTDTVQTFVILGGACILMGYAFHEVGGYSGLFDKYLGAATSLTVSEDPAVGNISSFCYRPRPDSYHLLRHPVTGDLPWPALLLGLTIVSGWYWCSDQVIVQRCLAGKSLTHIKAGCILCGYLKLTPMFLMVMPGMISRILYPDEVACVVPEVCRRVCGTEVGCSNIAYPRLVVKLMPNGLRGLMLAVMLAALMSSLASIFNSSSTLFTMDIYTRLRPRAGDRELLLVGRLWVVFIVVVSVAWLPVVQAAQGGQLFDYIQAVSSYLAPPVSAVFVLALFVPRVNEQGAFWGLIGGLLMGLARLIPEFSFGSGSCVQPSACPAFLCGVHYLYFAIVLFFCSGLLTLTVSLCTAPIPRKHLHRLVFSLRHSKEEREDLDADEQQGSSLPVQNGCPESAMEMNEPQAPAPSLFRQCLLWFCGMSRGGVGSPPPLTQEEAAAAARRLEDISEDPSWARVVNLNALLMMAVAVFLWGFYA
Nature of the data set: Inhibition of human SGLT2 expressed in CHO cells assessed as [14C]-alpha-methyl-D-glucopyranoside uptake after 2 hrs by liquid scintillation counting. Type of data set: cell-based. The gist of the method: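 Sodium-dependent glucose transport assay against hSGLT2. IC50 was fitted by nonlinear regression. Values are from single determinations.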

Data set [2] has as its system Rattus norvegicus. Nature of the data set: Antidiabetic activity in Sprague-Dawley rat assessed as increase of urinary glucose excretion at 1 mg/kg, po relative to control. Type of data set: functional, Urine. The gist of the method:
(§1)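 Normal Sprague-Dawley rats received a single oral dose of 1 or 10 mg/kg. Urinary glucose excretion was measured and expressed as fold elevation in glucose disposal over vehicle-treated controls. Values are means ± SEM, compared with vehicle by one-way ANOVA with Dunnett's post hoc test. Urine volume was also recorded.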

Data set [3] relates to Rattus norvegicus. In words: Antidiabetic activity in Sprague-Dawley rat assessed as increase of urine volume at 10 mg/kg, po relative to control. In kind it is functional. The gist of the method:
(§2)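 Normal Sprague-Dawley rats given a single oral dose (1 or 10 mg/kg) against vehicle controls. Urinary glucose excretion and urine volume were measured and expressed as fold over vehicle. Data are means ± SEM, compared to vehicle by one-way ANOVA with Dunnett's post hoc test.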

The subject of data set [4] is Rattus norvegicus. Nature of the data set: Antidiabetic activity in Sprague-Dawley rat assessed as increase of urinary glucose excretion at 10 mg/kg, po relative to control. In kind it is functional, Urine. The gist of the method:
as §1

Data set [5] in a line: Oral bioavailability in Sprague-Dawley rat at 5 mg/kg. In kind it is ADME, organism-based. Conditions: in vivo. The gist of the method:
(§3)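 Male Sprague-Dawley rats dosed orally at 5 mg/kg. Measured Cmax with time to Cmax, elimination half-life and oral bioavailability (F).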

Data set [6] is described as follows: Cmax in Sprague-Dawley rat at 5 mg/kg, po after 0.38 hrs. In kind it is ADME, organism-based. On the set-up: dose 5 mg/kg, route oral. Conditions: in vivo. The gist of the method:
as §3

Data set [7] has as its system Rattus norvegicus. In words: Antidiabetic activity in Sprague-Dawley rat assessed as increase of glucose disposal at 10 mg/kg, po relative to control. Type of data set: functional. The gist of the method: as §2
Data set [8] concerns Rattus norvegicus. Nature of the data set: Antidiabetic activity in Sprague-Dawley rat assessed as increase of glucose disposal at 1 mg/kg, po relative to control. Type of data set: functional. The gist of the method: as §2
Data set [9] in a line: Elimination half life in Sprague-Dawley rat at 5 mg/kg, po. In kind it is ADME, organism-based. On the set-up: dose 5 mg/kg, route oral. The conditions noted are these: in vivo. The gist of the method: as §3
Data set [10] relates to Rattus norvegicus. Nature of the data set: Antidiabetic activity in Sprague-Dawley rat assessed as increase of urine volume at 1 mg/kg, po relative to control. Type of data set: functional. The gist of the method:
as §2

Turning to `OC[C@H]1O[C@@H](c2ccc(Cl)c(Cc3ncc(-c4nccs4)s3)c2)[C@H](O)[C@@H](O)[C@@H]1O`, the IC50 in data set [1] was found to be 3.13 nM.

With `OC[C@H]1O[C@@H](c2ccc(Cl)c(Cc3ncc(-c4ccco4)s3)c2)[C@H](O)[C@@H](O)[C@@H]1O`, the “fold change (FC)” value was 230 in [2], 3.7 in [3] and 700 in data set [4]. In [1], the IC50 came to 0.72 nM. In data set [5], the bioavailability is 20.6%.

Turning to `CCCCCCCc1cnc(Cc2cc([C@@H]3O[C@H](CO)[C@@H](O)[C@H](O)[C@H]3O)ccc2Cl)s1`, the IC50 in data set [1] was found to be 12.4 nM.

Take `N#Cc1ccc([C@@H]2O[C@H](CO)[C@@H](O)[C@H](O)[C@H]2O)cc1Cc1ncc(-c2ccsc2)s1`: the IC50 in [1] came to 140 nM.

Regarding `OC[C@H]1O[C@@H](c2ccc(F)c(Cc3ncc(-c4ccsc4)s3)c2)[C@H](O)[C@@H](O)[C@@H]1O`, the IC50 in data set [1] is 7.36 nM.

As for `OC[C@H]1O[C@@H](c2ccc(C(F)(F)F)c(Cc3ncc(-c4ccsc4)s3)c2)[C@H](O)[C@@H](O)[C@@H]1O`, in data set [1], the IC50 was 14.6 nM.

On to `OC[C@H]1O[C@@H](c2ccc(Cl)c(Cc3ncc(-c4ccccc4)s3)c2)[C@H](O)[C@@H](O)[C@@H]1O`, for which, in data set [1], the IC50 is 13.3 nM.

Take `CCCCOc1cnc(Cc2cc([C@@H]3O[C@H](CO)[C@@H](O)[C@H](O)[C@H]3O)ccc2Cl)s1`: the half-inhibitory concentration (IC50) in data set [1] was found to be 19.6 nM.

For the compound `OC[C@H]1O[C@@H](c2ccc(Cl)c(Cc3cnc(-c4ccsc4)s3)c2)[C@H](O)[C@@H](O)[C@@H]1O`, in [1], the IC50 worked out at 1.11 nM.

In the case of `OC[C@H]1O[C@@H](c2ccc(Cl)c(Cc3ncc(-c4ccc(-c5ccccc5)cc4)s3)c2)[C@H](O)[C@@H](O)[C@@H]1O`, in data set [1], the IC50 is 9.31 nM.

Consider `OC[C@H]1O[C@@H](c2ccc(Cl)c(Cc3ncc(-c4cccs4)s3)c2)[C@H](O)[C@@H](O)[C@@H]1O`, for which the IC50 in data set [1] was 1.14 nM.

Turning to `OC[C@H]1O[C@@H](c2ccc(Cl)c(Cc3ncc(-c4ccoc4)s3)c2)[C@H](O)[C@@H](O)[C@@H]1O`, the IC50 in [1] was 1.57 nM.

Turning to `O=C(O)c1cnc(Cc2cc([C@@H]3O[C@H](CO)[C@@H](O)[C@H](O)[C@H]3O)ccc2Cl)s1`, in data set [1], the IC50 was > 10000 nM.

The compound `OC[C@H]1O[C@@H](c2ccc(Cl)c(Cc3ncc(-c4ccsc4)s3)c2)[C@H](O)[C@@H](O)[C@@H]1O` yielded a Cmax in [6] of 1540 ng/mL. Further, the IC50 in [1] stood at 0.772 nM. Also, the “fold change (FC)” value was 730 in data set [7], 4.2 in [3], 160 in data set [8] and 2.5 in data set [10]. The bioavailability in data set [5] was found to be 15%. This compound also showed a half-life in data set [9] of 2.51 h.

For the compound `OC[C@H]1O[C@@H](c2ccc(Br)c(Cc3ncc(-c4ccsc4)s3)c2)[C@H](O)[C@@H](O)[C@@H]1O`, the IC50 in [1] is 6.36 nM.

As to `CCOc1ccc(Cc2cc([C@@H]3O[C@H](CO)[C@@H](O)[C@H](O)[C@H]3O)ccc2Cl)cc1` [DAPAGLIFLOZIN], the bioavailability in data set [5] is 88%. For the same compound, the “fold change (FC)” value in data set [10] is 5.7.
